In the RNAGym collection of RNA variant scans (doi:10.1002/anie.201605470) one finds self-cleavage data, which are given here for 49 variants.

To fix the notation:
B1: Osa-1-4 twister ribozyme (parent)
chain: CCGCCUAACACUGCCAAUGCCGGUCCCAAGCCCGGAUAAAAGUGGAGGGGGCGG

Variants of B1 are the subject of the data set. In words: self-cleavage, relative activity (ratio to wild type); higher = more cleavage; co-transcriptional. An outline of the steps:
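In vitro transcription at 37 °C for 2 h allowed the twister ribozyme to cleave itself as it was made. Its 54-nucleotide Oryza sativa template had been synthesised with 97 % wild-type base and 1 % of each other base at the 48 positions downstream of the cleavage site. A template-switching oligonucleotide was used for reverse transcription, followed by PCR amplification and deep sequencing. Whether reads carried upstream sequence set the cleavage status, and relative activity is the fraction cleaved normalised to wild type.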
For the variant CCGCCUAACAGUGCCAAUGCCGGUCCCAAGCCCGAAUAAAAGUGGAGGGGGCGG [C11G G35A], the self-cleavage amounted to 0.08.

For the variant CCGCCUAACAGUGCCAAUGCCGGUCCCAAGCCCGUAUAAAAGUGGAGGGGGCGG [C11G G35U], the self-cleavage is 0.06.

CCGCCUAACAGUGCCAAUGCCGGUCCCAAGCCCGCAUAAAAGUGGAGGGGGCGG [C11G G35C]: the self-cleavage worked out at 0.05.

As to CCGCCUAACAGUGCCAAUGCCGGUGCCAAGCCCGGAUAAAAGUGGAGGGGGCGG [C11G C25G], the self-cleavage is 0.04.

CCGCCUAACAGUGCCAAUGCCGGUACCAAGCCCGGAUAAAAGUGGAGGGGGCGG [C11G C25A]: the self-cleavage worked out at 0.04.

On to CCGCCUAACAGUGCCAAUGCCGGUUCCAAGCCCGGAUAAAAGUGGAGGGGGCGG [C11G C25U], for which the self-cleavage was found to be 0.18.

Regarding CCGCCUAACAGUGCCAAUGCCGGUCCCAAGCCCGGAUAAAAGUGGAGGGGGGGG [C11G C52G], the self-cleavage came to 0.22.

With CCGCCUAACAGUGCCAAUGCCGGUCCCAAGCCCGGAUAAAAGUGGAGGGGGAGG [C11G C52A], the self-cleavage stood at 0.24.

With CCGCCUAACAGUGCCAAUGCCGGUCCCAAGCCCGGAUAAAAGUGGAGGGGGUGG [C11G C52U], the self-cleavage is 0.73.

On to CCGCCUAACAGUGCCAAUGCCGGUCCCAAGCCCGGAUAAAAGUCGAGGGGGCGG [C11G G44C], for which the self-cleavage was 0.11.

With CCGCCUAACAGUGCCAAUGCCGGUCCCAAGCCCGGAUAAAAGUUGAGGGGGCGG [C11G G44U], the self-cleavage was found to be 0.09.

Consider CCGCCUAACAGUGCCAAUGCCGGUCCCAAGCCCGGAUAAAAGUAGAGGGGGCGG [C11G G44A], for which the self-cleavage amounted to 0.17.

As for CCGCCUAACAGUGCCAAUGCCGGUCCCAAGCCCCGAUAAAAGUGGAGGGGGCGG [C11G G34C], the self-cleavage is 0.05.

As to CCGCCUAACAGUGCCAAUGCCGGUCCCAAGCCCAGAUAAAAGUGGAGGGGGCGG [C11G G34A], the self-cleavage turned out to be 0.07.

CCGCCUAACAGUGCCAAUGCCGGUCCCAAGCCCUGAUAAAAGUGGAGGGGGCGG [C11G G34U]: the self-cleavage worked out at 0.04.

As to CCGCCUAACAGUACCAAUGCCGGUCCCAAGCCCGGAUAAAAGUGGAGGGGGCGG [C11G G13A], the self-cleavage is 0.06.

Turning to CCGCCUAACAGUCCCAAUGCCGGUCCCAAGCCCGGAUAAAAGUGGAGGGGGCGG [C11G G13C], the self-cleavage is 0.02.

Consider CCGCCUAACAGUUCCAAUGCCGGUCCCAAGCCCGGAUAAAAGUGGAGGGGGCGG [C11G G13U], for which the self-cleavage stood at 0.03.

For CCGCCUAACAGUGCCAAUGCCGGUCCCAAGGCCGGAUAAAAGUGGAGGGGGCGG [C11G C31G], the self-cleavage was determined as 0.04.

For CCGCCUAACAGUGCCAAUGCCGGUCCCAAGACCGGAUAAAAGUGGAGGGGGCGG [C11G C31A], the self-cleavage amounted to 0.03.

Take CCGCCUAACAGUGCCAAUGCCGGUCCCAAGUCCGGAUAAAAGUGGAGGGGGCGG [C11G C31U]: the self-cleavage was found to be 0.08.

As to CCGCCUAACAGUGCCAAUGCCGGUCCCAAGCGCGGAUAAAAGUGGAGGGGGCGG [C11G C32G], the self-cleavage worked out at 0.06.

Take CCGCCUAACAGUGCCAAUGCCGGUCCCAAGCACGGAUAAAAGUGGAGGGGGCGG [C11G C32A]: the self-cleavage came to 0.04.

CCGCCUAACAGUGCCAAUGCCGGUCCCAAGCUCGGAUAAAAGUGGAGGGGGCGG [C11G C32U]: the self-cleavage worked out at 0.04.

Regarding CCGCCUAACAGUGCCAAUGCCGGUCACAAGCCCGGAUAAAAGUGGAGGGGGCGG [C11G C26A], the self-cleavage amounted to 0.03.

Consider CCGCCUAACAGUGCCAAUGCCGGUCGCAAGCCCGGAUAAAAGUGGAGGGGGCGG [C11G C26G], for which the self-cleavage is 0.1.

As to CCGCCUAACAGUGCCAAUGCCGGUCUCAAGCCCGGAUAAAAGUGGAGGGGGCGG [C11G C26U], the self-cleavage came to 0.19.

Take CCGCCUAACAGUGCCAAUGCCGCUCCCAAGCCCGGAUAAAAGUGGAGGGGGCGG [C11G G23C]: the self-cleavage turned out to be 0.02.

With CCGCCUAACAGUGCCAAUGCCGAUCCCAAGCCCGGAUAAAAGUGGAGGGGGCGG [C11G G23A], the self-cleavage was 0.05.

CCGCCUAACAGUGCCAAUGCCGUUCCCAAGCCCGGAUAAAAGUGGAGGGGGCGG [C11G G23U]: the self-cleavage stood at 0.04.

In the case of CCGCCUAACAGUGCCAAUGCCAGUCCCAAGCCCGGAUAAAAGUGGAGGGGGCGG [C11G G22A], the self-cleavage is 0.07.

With CCGCCUAACAGUGCCAAUGCCUGUCCCAAGCCCGGAUAAAAGUGGAGGGGGCGG [C11G G22U], the self-cleavage was 0.03.

Regarding CCGCCUAACAGUGCCAAUGCCCGUCCCAAGCCCGGAUAAAAGUGGAGGGGGCGG [C11G G22C], the self-cleavage stood at 0.04.

As for CCGCCUAACAGUGCCAAUGCCGGUCCCAAACCCGGAUAAAAGUGGAGGGGGCGG [C11G G30A], the self-cleavage amounted to 0.03.

CCGCCUAACAGUGCCAAUGCCGGUCCCAACCCCGGAUAAAAGUGGAGGGGGCGG [C11G G30C]: the self-cleavage was found to be 0.04.

In the case of CCGCCUAACAGUGCCAAUGCCGGUCCCAAUCCCGGAUAAAAGUGGAGGGGGCGG [C11G G30U], the self-cleavage was 0.02.

Turning to CCGCCUAACAGUGCCAAUUCCGGUCCCAAGCCCGGAUAAAAGUGGAGGGGGCGG [C11G G19U], the self-cleavage worked out at 0.05.

Turning to CCGCCUAACAGUGCCAAUACCGGUCCCAAGCCCGGAUAAAAGUGGAGGGGGCGG [C11G G19A], the self-cleavage worked out at 0.08.

Consider CCGCCUAACAGUGCCAAUCCCGGUCCCAAGCCCGGAUAAAAGUGGAGGGGGCGG [C11G G19C], for which the self-cleavage was determined as 0.03.

Take CCGCCUAACAGUGCCAAUGCCGGUCCCAAGCCCGGAUAAAAAUGGAGGGGGCGG [C11G G42A]: the self-cleavage was determined as 0.75.

Regarding CCGCCUAACAGUGCCAAUGCCGGUCCCAAGCCCGGAUAAAACUGGAGGGGGCGG [C11G G42C], the self-cleavage amounted to 0.76.

In the case of CCGCCUAACAGUGCCAAUGCCGGUCCCAAGCCCGGAUAAAAUUGGAGGGGGCGG [C11G G42U], the self-cleavage is 0.61.

Take CCGCCUAACAGUGCCAAUGCCGGUCCCAAGCCGGGAUAAAAGUGGAGGGGGCGG [C11G C33G]: the self-cleavage was found to be 0.07.

As for CCGCCUAACAGUGCCAAUGCCGGUCCCAAGCCUGGAUAAAAGUGGAGGGGGCGG [C11G C33U], the self-cleavage was 0.06.

For the variant CCGCCUAACAGUGCCAAUGCCGGUCCCAAGCCAGGAUAAAAGUGGAGGGGGCGG [C11G C33A], the self-cleavage was 0.04.

Take CCGCCUAACAGUGCCAAUGCUGGUCCCAAGCCCGGAUAAAAGUGGAGGGGGCGG [C11G C21U]: the self-cleavage was 0.39.

CCGCCUAACAGUGCCAAUGCCGGUCCAAAGCCCGGAUAAAAGUGGAGGGGGCGG [C11G C27A]: the self-cleavage amounted to 0.07.

With CCGCCUAACAGUGCCAAUGCCGGUCCUAAGCCCGGAUAAAAGUGGAGGGGGCGG [C11G C27U], the self-cleavage worked out at 0.06.

As for CCGCCUAACAGUGCCAAUGCCGGUCCGAAGCCCGGAUAAAAGUGGAGGGGGCGG [C11G C27G], the self-cleavage amounted to 0.03.
